Laboratory results: ChEMBL document CHEMBL1150800, “Multiple-dose escalation study of the safety, pharmacokinetics, and biologic activity of oral AMD070, a selective CXCR4 receptor inhibitor, in human subjects” (Antimicrob Agents Chemother, 2007)
Converted amounts (≈) assume the structure as drawn.

Assays:
[1] = AUC (0 to 12 hrs) in fasting healthy human at 400 mg, po administered every 12 hrs measured between 72 to 84 hrs postdose; type: ADME, organism-based; design: time < 12 hr, dose 400 mg, route oral; details: plasma
How it was run: (§1)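 Six healthy men per cohort dosed orally q12h for seven doses. Morning doses given after 8-h fast, with fasting until 1 h post-dose. After the final dose (72 h after the first) plasma was sampled predose and 0.5–24 h. Validated HPLC-MS/MS assay. Noncompartmental parameters (log-linear trapezoidal AUC) from all time points, summarized per cohort.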

[2] = system: Homo sapiens; assay: Apparent volume of distribution in fasting healthy human at 100 mg, po administered as single dose after 12 hrs; type: ADME, organism-based; details: in vivo
How it was run: (§2)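 Healthy male volunteers, three per cohort, one oral dose after 8-h overnight fast, fasting kept until 1 h post-dose. Plasma sampled predose and at 0.5, 1, 1.5, 2, 3, 4, 6, 8, 12, 16, 20, 24 h. Levels by validated HPLC-MS/MS (liquid-liquid extraction, positive-ion electrospray). Noncompartmental analysis, log-linear trapezoidal AUC, summarized per cohort.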

[3] = AUC (0 to 12 hrs) in fasting healthy human at 100 mg, po administered every 12 hrs measured between 72 to 84 hrs postdose; type: ADME, organism-based; design: dose 100 mg, time < 12 hr, route oral; details: plasma; how it was run: as §1
[4] = system: Homo sapiens; assay: Half life in fasting healthy human at 200 mg, po administered every 12 hrs; type: ADME, organism-based; details: in vivo; how it was run: as §1
[5] = Drug level in fasting healthy human at 400 mg, po administered every 12 hrs measured after 84 hrs; type: ADME, organism-based; details: in vivo, read-out: Drug uptake; how it was run: as §1
[6] = Drug level in fasting healthy human at 100 mg, po administered as single dose after 12 hrs; type: ADME, organism-based; details: in vivo, read-out: Drug uptake; how it was run: as §2
[7] = Drug level in fasting healthy human at 50 mg, po administered as single dose after 12 hrs; type: ADME, organism-based; details: in vivo, read-out: Drug uptake; how it was run: as §2
[8] = Drug level in fasting healthy human at 200 mg, po administered every 12 hrs measured after 84 hrs; type: ADME, organism-based; details: in vivo, read-out: Drug uptake; how it was run: as §1
[9] = Tmax in fasting healthy human at 100 mg, po administered every 12 hrs; type: ADME, organism-based; details: in vivo
How it was run: (§3)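 Six healthy male volunteers per cohort received seven oral doses q12h. Morning doses followed an 8-h fast, with fasting continued until 1 h post-dose. After the final dose (72 h after the first), plasma was sampled pre-dose and at 0.5–24 h, and assayed by validated HPLC-MS/MS. Tmax came from individual noncompartmental analysis, summarized per cohort.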

[10] = system: Homo sapiens; assay: Decrease in CD4 cell count in fasting healthy human at 200 mg, po administered every 12 hrs measured after 24 hrs relative to baseline; type: functional; design: scale not given: the % may be the effect or the level left
How it was run: (§4)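 CD4+ counts drawn before the first dose and at 2, 4, 6, 8 and 24 h after the final (seventh) q12h oral dose in fasting healthy men. Each post-dose value divided by the baseline value to give a ratio. Deviation from no effect tested by Wilcoxon rank sum, dose trend by Jonckheere-Terpstra.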

[11] = Tmax in fasting healthy human at 200 mg, po administered every 12 hrs; type: ADME, organism-based; details: in vivo; how it was run: as §3
[12] = Oral bioavailability in rat; type: ADME, organism-based; details: in vivo
[13] = system: Homo sapiens; assay: AUC ( 0 to infinity) in fasting healthy human at 400 mg, po administered as single dose after 12 hrs; type: ADME, organism-based, Plasma; design: dose 400 mg, time infinity, route oral; details: in vivo; how it was run: as §2
[14] = system: Homo sapiens; assay: Half life in fasting healthy human at 50 mg, po administered as single dose after 12 hrs; type: ADME, organism-based; details: in vivo; how it was run: as §2
[15] = system: Homo sapiens; assay: AUC ( 0 to infinity) in fasting healthy human at 200 mg, po administered as single dose after 12 hrs; type: ADME, organism-based, Plasma; design: dose 200 mg, route oral, time infinity; details: in vivo; how it was run: as §2
[16] = system: Homo sapiens; assay: Decrease in CD4 cell count in fasting healthy human at 400 mg, po administered every 12 hrs measured after 24 hrs relative to baseline; type: functional; design: scale not given: the % may be the effect or the level left; how it was run: as §4
[17] = Drug level in fasting healthy human at 200 mg, po administered as single dose after 12 hrs; type: ADME, organism-based; details: in vivo, read-out: Drug uptake; how it was run: as §2
[18] = Cmax in fasting healthy human at 100 mg, po administered every 12 hrs; type: ADME, organism-based; design: dose 100 mg, route oral; details: in vivo; how it was run: as §1
[19] = system: Homo sapiens; assay: Induction of leucocytosis in po dosed fasting healthy human assessed as increase in WBC count; type: functional, organism-based
How it was run: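 Total WBC drawn predose and at 2, 4, 6, 8 and 24 h after oral dosing (single-dose cohorts from 200 mg, and multiple-dose cohorts). Ratio taken to baseline. WBC ratio against plasma concentration at all sampling times (n = 232) fit to an Emax model giving Emax and EC50. Per-subject maximum ratio also fit to dose, AUC0-24 and Cmax.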

[20] = system: Homo sapiens; assay: Half life in fasting healthy human at 100 mg, po administered as single dose after 12 hrs; type: ADME, organism-based; details: in vivo; how it was run: as §2
[21] = system: Homo sapiens; assay: Half life in fasting healthy human at 100 mg, po administered every 12 hrs; type: ADME, organism-based; details: in vivo; how it was run: as §1
[22] = system: Homo sapiens; assay: Apparent volume of distribution in fasting healthy human at 400 mg, po administered every 12 hrs; type: ADME, organism-based; details: in vivo; how it was run: as §1
[23] = AUC (0 to 12 hrs) in fasting healthy human at 200 mg, po administered every 12 hrs measured between 72 to 84 hrs postdose; type: ADME, organism-based; design: dose 200 mg, time < 12 hr, route oral; details: plasma; how it was run: as §1
[24] = Drug level in fasting healthy human at 100 mg, po administered every 12 hrs measured after 84 hrs; type: ADME, organism-based; details: in vivo, read-out: Drug uptake; how it was run: as §1
[25] = Half life in rat; type: ADME, organism-based; details: in vivo
[26] = system: Homo sapiens; assay: Apparent volume of distribution in fasting healthy human at 100 mg, po administered every 12 hrs; type: ADME, organism-based; details: in vivo; how it was run: as §1
[27] = Tmax in fasting healthy human at 400 mg, po administered every 12 hrs; type: ADME, organism-based; details: in vivo; how it was run: as §3

AUC at 12 h [1]: 7660 ng·h/mL
Vd [2]: 3940 L
AUC at 12 h [3]: 937 ng·h/mL
t1/2 [4]: 11.2 h
concentration at 84 h [5]: 137 ng/mL
concentration at 12 h [6]: 2.1 ng/mL
concentration at 12 h [7]: 1.5 ng/mL
concentration at 84 h [8]: 33 ng/mL
Tmax [9]: 1.7 h
Tmax [11]: 1.8 h
bioavailability [12]: 20%
AUC [13]: 6716 ng·h/mL
t1/2 [14]: 10.8 h
AUC [15]: 1695 ng·h/mL
concentration at 12 h [17]: 11.6 ng/mL
Cmax [18]: 461 ng/mL
t1/2 [20]: 7.6 h
t1/2 [21]: 15.9 h
Vd [22]: 966 L
AUC at 12 h [23]: 1590 ng·h/mL
concentration at 84 h [24]: 12 ng/mL
half-life [25]: 1.4 h
Vd [26]: 2663 L
Tmax [27]: 1.8 h
Compound: NCCCCN(Cc1nc2ccccc2[nH]1)[C@H]1CCCc2cccnc21 [MAVORIXAFOR]
Activity [10]: 80%
Activity [16]: 80%
EC50 [19]: 0.039 µg/mL (≈ 0.112 µM)
